Reference: ChEMBL document CHEMBL5058577, “EUbOPEN Chemogenomics Library 2 (Multiplex)” (2022)

Test system: Fibroblast
Assay: Multiplex assay against human fibroblast
Assay type: toxicity, cell-based
In short: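 Compound was added to live cells that had been stained at seeding with Hoechst33342, BioTracker Green Microtubule Cytoskeleton Dye, MitoTracker Red and Annexin V Alexa Fluor 680, and imaging followed on a CQ1 microscope at 37°C and 5% CO2. CellPathfinder machine-learning gating divided cells into Hoechst high-intensity objects or normal cells, normal cells into healthy, pyknosed or fragmented nuclei, and pyknosed cells into mitotic or apoptotic. Tubulin, mitochondrial-mass and membrane-permeability phenotypes are per cents of healthy-nucleus cells.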

[1] = 12 h, 1 µM, compound concentration 1 uM, replicate 1
[2] = 12 h, 1 µM, compound concentration 1 uM, replicate 2
[3] = 12 h, 10 µM, compound concentration 10 uM, replicate 1
[4] = 12 h, 10 µM, compound concentration 10 uM, replicate 2
[5] = 24 h, 1 µM, compound concentration 1 uM, replicate 1
[6] = 24 h, 1 µM, compound concentration 1 uM, replicate 2
[7] = 24 h, 10 µM, compound concentration 10 uM, replicate 1
[8] = 24 h, 10 µM, compound concentration 10 uM, replicate 2
[9] = 48 h, 1 µM, compound concentration 1 uM, replicate 1
[10] = 48 h, 1 µM, compound concentration 1 uM, replicate 2
[11] = 48 h, 10 µM, compound concentration 10 uM, replicate 1
[12] = 48 h, 10 µM, compound concentration 10 uM, replicate 2

CCCC(CCC)C(=O)O [VALPROIC ACID]
Population Apoptotic (%) [1]: 42% | Population Fragmented Nuclei (%) [1]: 13% | Population Healthy Nuclei (%) [1]: 65% | Population Hoechst High Intensity Objects (%) [1]: 3% | Population Membrane Permeable-Phenotype (%) [1]: 2% | Population Mitochondria Different-Phenotype (%) [1]: 2% | Population Mitotic Cells (%) [1]: 57% | Population Normal (%) [1]: 96% | Population Pyknosed Nuclei (%) [1]: 21% | Population Tubulin-Different-Phenotype (%) [1]: 27% | Population Apoptotic (%) [2]: 57% | Population Fragmented Nuclei (%) [2]: 20% | Population Healthy Nuclei (%) [2]: 47% | Population Hoechst High Intensity Objects (%) [2]: 8% | Population Membrane Permeable-Phenotype (%) [2]: 10% | Population Mitochondria Different-Phenotype (%) [2]: 14% | Population Mitotic Cells (%) [2]: 42% | Population Normal (%) [2]: 91% | Population Pyknosed Nuclei (%) [2]: 31% | Population Tubulin-Different-Phenotype (%) [2]: 49% | Population Apoptotic (%) [3]: 30% | Population Fragmented Nuclei (%) [3]: 29% | Population Healthy Nuclei (%) [3]: 60% | Population Hoechst High Intensity Objects (%) [3]: 4% | Population Membrane Permeable-Phenotype (%) [3]: 1% | Population Mitochondria Different-Phenotype (%) [3]: 3% | Population Mitotic Cells (%) [3]: 70% | Population Normal (%) [3]: 95% | Population Pyknosed Nuclei (%) [3]: 9% | Population Tubulin-Different-Phenotype (%) [3]: 16% | Population Apoptotic (%) [4]: 43% | Population Fragmented Nuclei (%) [4]: 16% | Population Healthy Nuclei (%) [4]: 53% | Population Hoechst High Intensity Objects (%) [4]: 2% | Population Membrane Permeable-Phenotype (%) [4]: 4% | Population Mitochondria Different-Phenotype (%) [4]: 8% | Population Mitotic Cells (%) [4]: 56% | Population Normal (%) [4]: 97% | Population Pyknosed Nuclei (%) [4]: 30% | Population Tubulin-Different-Phenotype (%) [4]: 41% | Population Apoptotic (%) [5]: 42% | Population Fragmented Nuclei (%) [5]: 11% | Population Healthy Nuclei (%) [5]: 69% | Population Hoechst High Intensity Objects (%) [5]: 5% | Population Membrane Permeable-Phenotype (%) [5]: 1% | Population Mitochondria Different-Phenotype (%) [5]: 2% | Population Mitotic Cells (%) [5]: 57% | Population Normal (%) [5]: 95% | Population Pyknosed Nuclei (%) [5]: 19% | Population Tubulin-Different-Phenotype (%) [5]: 22% | Population Apoptotic (%) [6]: 48% | Population Fragmented Nuclei (%) [6]: 22% | Population Healthy Nuclei (%) [6]: 53% | Population Hoechst High Intensity Objects (%) [6]: 7% | Population Membrane Permeable-Phenotype (%) [6]: 3% | Population Mitochondria Different-Phenotype (%) [6]: 7% | Population Mitotic Cells (%) [6]: 51% | Population Normal (%) [6]: 92% | Population Pyknosed Nuclei (%) [6]: 24% | Population Tubulin-Different-Phenotype (%) [6]: 54% | Population Apoptotic (%) [7]: 50% | Population Fragmented Nuclei (%) [7]: 27% | Population Healthy Nuclei (%) [7]: 66% | Population Hoechst High Intensity Objects (%) [7]: 6% | Population Membrane Permeable-Phenotype (%) [7]: 0% | Population Mitochondria Different-Phenotype (%) [7]: 1% | Population Mitotic Cells (%) [7]: 50% | Population Normal (%) [7]: 93% | Population Pyknosed Nuclei (%) [7]: 5% | Population Tubulin-Different-Phenotype (%) [7]: 21% | Population Apoptotic (%) [8]: 38% | Population Fragmented Nuclei (%) [8]: 30% | Population Healthy Nuclei (%) [8]: 46% | Population Hoechst High Intensity Objects (%) [8]: 3% | Population Membrane Permeable-Phenotype (%) [8]: 5% | Population Mitochondria Different-Phenotype (%) [8]: 4% | Population Mitotic Cells (%) [8]: 61% | Population Normal (%) [8]: 96% | Population Pyknosed Nuclei (%) [8]: 23% | Population Tubulin-Different-Phenotype (%) [8]: 41% | Population Apoptotic (%) [9]: 55% | Population Fragmented Nuclei (%) [9]: 18% | Population Healthy Nuclei (%) [9]: 66% | Population Hoechst High Intensity Objects (%) [9]: 7% | Population Membrane Permeable-Phenotype (%) [9]: 0% | Population Mitochondria Different-Phenotype (%) [9]: 1% | Population Mitotic Cells (%) [9]: 44% | Population Normal (%) [9]: 92% | Population Pyknosed Nuclei (%) [9]: 14% | Population Tubulin-Different-Phenotype (%) [9]: 19% | Population Apoptotic (%) [10]: 48% | Population Fragmented Nuclei (%) [10]: 36% | Population Healthy Nuclei (%) [10]: 44% | Population Membrane Permeable-Phenotype (%) [10]: 4% | Population Mitochondria Different-Phenotype (%) [10]: 7% | Population Mitotic Cells (%) [10]: 51% | Population Pyknosed Nuclei (%) [10]: 19% | Population Tubulin-Different-Phenotype (%) [10]: 55% | Population Apoptotic (%) [11]: 60% | Population Fragmented Nuclei (%) [11]: 30% | Population Healthy Nuclei (%) [11]: 60% | Population Hoechst High Intensity Objects (%) [11]: 1% | Population Membrane Permeable-Phenotype (%) [11]: 0% | Population Mitochondria Different-Phenotype (%) [11]: 1% | Population Mitotic Cells (%) [11]: 40% | Population Normal (%) [11]: 98% | Population Pyknosed Nuclei (%) [11]: 8% | Population Tubulin-Different-Phenotype (%) [11]: 18% | Population Fragmented Nuclei (%) [12]: 33% | Population Healthy Nuclei (%) [12]: 51% | Population Hoechst High Intensity Objects (%) [12]: 5% | Population Membrane Permeable-Phenotype (%) [12]: 6% | Population Mitochondria Different-Phenotype (%) [12]: 5% | Population Mitotic Cells (%) [12]: 39% | Population Normal (%) [12]: 94% | Population Pyknosed Nuclei (%) [12]: 15% | Population Tubulin-Different-Phenotype (%) [12]: 46%
